Experimental findings from PubChem BioAssay AID463141 (The Scripps Research Institute Molecular Screening Center, 2010) are described below.

“And” between values parts separate entries of the source, which are not always exact repeats. Equal entries are not always repeated. In all, about 330,000 compounds went through this assay and about 350 (0.11%) were called active. The sample holds actives, similar compounds and a random draw of the others, so the mix is not that of the screen. Unmarked numbers belong to inactive results.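 How the source made its calls: active means activation above the mean of all tested compounds plus 3 SD (cut at about 21% in these data); inactive means the rest.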

Caspase-3 (Homo sapiens), sequence (P42574 whole entry D9A/D28A/D175A): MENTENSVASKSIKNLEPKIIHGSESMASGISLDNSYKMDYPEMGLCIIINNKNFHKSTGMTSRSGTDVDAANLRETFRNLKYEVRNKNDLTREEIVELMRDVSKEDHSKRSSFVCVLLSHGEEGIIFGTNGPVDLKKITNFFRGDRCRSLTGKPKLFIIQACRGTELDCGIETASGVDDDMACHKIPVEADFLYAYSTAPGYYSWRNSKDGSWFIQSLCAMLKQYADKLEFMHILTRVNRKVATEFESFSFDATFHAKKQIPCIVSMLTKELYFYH

The target in the test is Caspase-3 (Homo sapiens) (UniProt P42574). Kind of test: procaspase-3 enzyme activation – biochemical, absorbance, PC-3 D3A mutant, single concentration, primary screen (AID 463141).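 Further: 0% = DMSO alone and 100% = DMSO wells spiked with extra 5 µM PC-3 D3A.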 The settings on record: recombinant procaspase-3 D3A, Ac-DEVD-pNA absorbance 405 nm; at 8.5 µM; active compounds read high. The method, boiled down: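 Test system: Procaspase-3 D3A mutant, all three cleavage aspartates alanine | Dosing: Single dose, 8.5 µM nominal compound, 0.8% DMSO | Schedule: 1 h preincubation, 2 h reaction | Technique: 405 nm absorbance of p-nitroaniline, reads at 0 and 120 min | Repeats: One well per compound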
Regarding `CN(C)c1ccc2c(=O)[nH][nH]c(=O)c2c1`, the activation was 10.1%.

As to `CC1CCCN(S(=O)(=O)c2ccc(N(C(=O)c3cnccn3)C(C(=O)NC3CCCCC3)c3cccs3)cc2)C1` (stereo unspecified), the activation was 3.94%.

Take `Cc1cc(C)c2c(-n3cccc3)c(C(=O)NNS(=O)(=O)c3ccc(F)cc3)sc2n1`: the activation is -8.55%.

`O=C(Nc1ccccc1-c1nnn(CC(=O)N2CCCc3ccccc32)n1)c1cccc(Cl)c1`: the activation is 0.94%.

Turning to `FC(F)(F)c1cccc(-c2nc(COc3ccc(Cl)cc3Cl)no2)c1`, the activation is -1.22%.

For the compound `COc1ccc(CN2CCN(C(=O)CCC(=O)Nc3nnc(C(C)C)s3)CC2)cc1F`, the activation was -6.44%.

With `CCN(Cc1ccccc1)S(=O)(=O)c1cc(C(=O)O)ccc1OC`, the activation is 5.66%.

Regarding `C[C@H](CO)N1C[C@H](C)[C@@H](CN(C)S(=O)(=O)c2ccc(F)cc2)Oc2ccc(NC(=O)CCC(F)(F)F)cc2C1=O`, the activation was 7.71%.

In the case of `O=C(CCNS(=O)(=O)c1ccccc1C(F)(F)F)NCc1ccc2c(c1)OCO2`, the activation was 32.1% (active).

For the compound `CC(=O)Oc1ccc2c(C)c(CC(C)O)c(=O)oc2c1` (stereo unspecified), the activation was 24.1% (active).

`Cc1nnc(SCC(=O)Nc2ncc3c(n2)CC(C)(C)CC3=O)s1`: the activation was -5.45%.

Regarding `CCCN(C(=O)c1nc2nccc(C)n2n1)c1c(N)n(Cc2ccccc2)c(=O)[nH]c1=O`, the activation was 1.38%.

In the case of `COc1cccc(NC(=S)C(C#N)=C2N(C)c3ccccc3N2C)c1`, the activation was 0.38%.

For the compound `CCOc1ccc2nc(NCCNC(=O)C(C)(C)C)c(C)cc2c1`, the activation is -11.1%.

Take `COc1ccc2c(c1)c(=O)c(C(=O)c1ccc(Cl)cc1)cn2CC(=O)Nc1ccc(F)cc1`: the activation was 2.32%.

With `O=C(NCCS(=O)(=O)c1ccc(Br)cc1)c1ccccc1Cl`, the activation was 3.23%.

As to `CSc1nsc(SC)c1NC(=O)OC1CCCCC1`, the activation was -22.8%.

Turning to `c1cnc(N2CCN(c3ccc4ccccc4n3)CC2)nc1`, the activation was 2.75%.

With `CC1CCN(C(=S)NC(=O)c2ccccc2Br)CC1`, the activation is -4.02%.

With `CCN(CC)c1ccc(NC(=O)CN2CCN(c3ccccn3)CC2)cc1`, the activation was -5.15%.

With `COc1ccccc1N1CCN(C(=O)c2ccc(S(=O)(=O)N3CCCCC3)cc2)CC1`, the activation was -4.47%.

Turning to `Cc1[nH]n(C(N)=S)c(=O)c1N=Nc1ccc(Cl)cc1Cl`, the activation is -2.96%.

Regarding `Cc1cccc(C)c1N1C(=O)CN(Cc2ccccc2)C1=S`, the activation is -3%.

Take `COC(=O)c1nc2n(n1)C(c1ccc([N+](=O)[O-])cc1)C(C(=O)Nc1ccc(Cl)cc1)=C(C)N2` (stereo unspecified): the activation was 3.68%.

As to `CCCN1C2=C(C(=O)CCC2)C(c2ccc(O)c(Br)c2)C2=C1CCCC2=O`, the activation was -10.1%.

Regarding `CCCNC(=O)CN(Cc1ccccc1F)S(=O)(=O)c1ccc(C)cc1`, the activation was 4.46%.

In the case of `CCOC(=O)CNC(=O)CSc1ccc2nnc(-c3cccnc3)n2n1`, the activation is 0.59%.

Turning to `Cc1cccc(C2C3=C(CCCC3=O)N=C3c4ccccc4C(=O)C32)c1` (stereo unspecified), the activation was -13.4%.

Regarding `CCCOn1c(-n2nc(C)cc2C)nc2ccccc2c1=O`, the activation was 7.25%.

Take `CC(C)C(=O)N1CCN(c2nc(-c3ccccc3)c3c(c2C#N)CC(C)(C)OC3)CC1`: the activation was 5.16%.

Consider `CCC(C)[C@H](NC(=O)N1CCn2c1nc1ccccc12)C(=O)NCc1ccc(OC)cc1` (stereo partly specified), for which the activation is 9.75%.

Consider `O=C(CC(NC(=O)c1ccccc1)c1ccccc1)Nc1ccc(F)c(F)c1` (stereo unspecified), for which the activation is 5.87%.

Take `Cc1cc(C)n(-c2nc(O)cc(=O)[nH]2)n1`: the activation was 13.4%.

In the case of `COc1ccc(CN2CCC(c3nc4ccc(Cl)cc4[nH]3)CC2)cc1`, the activation was -3.22%.

Consider `COc1ccccc1CN(C)c1nnnn1-c1ccccc1`, for which the activation is 9.63%.

Turning to `COc1ccc2nc(NC(=O)NC3CCCCC3)sc2c1`, the activation is -1.14%.

As to `COc1ccccc1/C=C/C=N/n1c(-c2ccc(Cl)cc2Cl)n[nH]c1=S`, the activation is -14.5%.

As for `COc1cccc(C(=O)OCc2cc(=O)oc3c(C)c(C)ccc23)c1OC`, the activation is 1.33%.

With `CC1=C(C(=O)OC(C)(C)C)C(c2ccc(Br)cc2)NC(=O)N1CCCC(=O)O` (stereo unspecified), the activation is 1.2%.

For the compound `COC(=O)C(C(=O)Nc1cccc(Cl)c1C)C1CCCC1` (stereo unspecified), the activation was 1.15%.

`COc1ccc(CSc2nc(N3CCOCC3)c3c(c2C#N)CC(C)(C)OC3)cc1`: the activation was -2.72%.

`CCn1c(SCC(=O)Nc2ccc(C)cc2)nc2nc3c(cc2c1=O)CCCC3`: the activation was 3.79%.

Take `C=CCNc1nc(Nc2ccc(Cl)cc2)nc(OC)n1`: the activation is 3.18%.

Consider `CCN(CC)S(=O)(=O)c1ccc(N2CCN(C)CC2)c(NC(=O)Nc2ccccc2F)c1`, for which the activation was 4.2%.

Consider `CCn1c(SCC(=O)NC2=NCCS2)nnc1C(C)NC(=O)c1ccccc1F` (stereo unspecified), for which the activation is 2.41%.

Regarding `CC1CCN(C(=S)NC2CC3CCC2C3)CC1` (stereo unspecified), the activation is -7.41%.

With `O=C(NCc1cccs1)C(=O)NCC1OCCCN1S(=O)(=O)c1ccc(F)cc1` (stereo unspecified), the activation was 1.51%.

Turning to `Cc1ccc(C)c(NC(=O)COC(=O)c2nn(C)c(=O)c3ccccc23)c1`, the activation is 14.6%.

`CCN1CCN(C(=O)C2(NC(=O)Nc3cccc(F)c3)CCCCC2)CC1`: the activation was -1.86%.

`Cc1ccc(-c2nc(SCC(=O)Nc3ccccc3OC(F)F)c3c(C)c(C(=O)O)sc3n2)cc1`: the activation was -2.33%.

As for `COc1ccc(S(=O)(=O)Nc2ccccc2C(=O)N2CCCC2)cc1C`, the activation is 9.9%.

Take `COc1cc(C(=O)NC2CCN(Cc3ccccc3)CC2)cc(Cl)c1OC(C)C`: the activation was 4.82%.

As for `COc1ccc(CCNC(=O)COC(=O)c2ccc[nH]c2=O)cc1`, the activation was 23.9% (active).

On to `CC1(C)Cc2c(C#N)c(SCc3nc4ccccc4[nH]3)nc(N3CCOCC3)c2CO1`, for which the activation is 30.9% (active).

Consider `O=C(COC(=O)c1cccc(Cl)c1)NC(=O)NCc1ccccc1`, for which the activation is 7.09%.

In the case of `C=CCSc1ccc(S(=O)(=O)N2CCN(C)CC2)cn1`, the activation was 6.46%.

`O=C(NCc1ccccc1)[C@@H]1CSC2c3ccccc3C(=O)N21` (stereo partly specified): the activation is 5.1%.

For the compound `COc1ccc(-c2onc3ccc(C(C)=O)cc23)cc1`, the activation is 103% (active).

As for `Cc1cccc(N=Nc2c(O)[nH]c3ccc(F)cc23)c1`, the activation was 12.6%.

On to `COc1ccc(S(=O)(=O)N(CCCN2CCCC2=O)Cc2cc3c(C)ccc(C)c3[nH]c2=O)cc1`, for which the activation is -7.13%.

Regarding `CCCn1c(C)cc(C(=O)COC(=O)c2c(C)nn(-c3ccccc3)c2C)c1C`, the activation is 0.04%.

For the compound `O=C(COc1ccccc1Cl)N1N=C(c2cccs2)CC1c1ccco1` (stereo unspecified), the activation was 4.79%.

With `O=S(=O)(N/N=C\c1cccn1-c1ccccc1)c1ccc2ccccc2c1`, the activation was 0.8%.

Regarding `COc1ccc2nc(Nc3nc4ccc(NC(C)=O)cc4s3)sc2c1`, the activation was 28.4% (active).

Take `Cc1ccc(N(C(=O)C(F)(F)F)C(C(=O)NC2CCCCC2)c2ccncc2)cc1C` (stereo unspecified): the activation was -2.69%.

With `COCCn1c(SCC(=O)Nc2nc(C)cs2)nnc1C(C)C`, the activation was 2.76%.

For `CN1CC(=O)N=C1N`, the activation is 6.53% and -3.63%.

For `N#CC1(NC(=O)COC(=O)CSc2ccc(F)cc2)CCCCC1`, the activation was -6.99%.

As for `C=CCn1c(SCc2nnc(-c3ccccc3)o2)nnc1C(O)c1ccccc1` (stereo unspecified), the activation is -1.35%.

On to `CCOc1ccc2c(=O)c(-c3ccc4c(c3)OCCCO4)c(C)oc2c1`, for which the activation was -0.35%.

For the compound `NC[C@H](Cc1ccccc1)NCCc1cc(C(F)(F)F)cc(C(F)(F)F)c1`, the activation is -5.68%.

As to `CC(C)C[C@H](NC(=O)C1CC(=O)N(c2ccc3c(c2)OCCO3)C1)C(=O)NC1CCCC1` (stereo partly specified), the activation is 0.18%.

Regarding `COC(=O)CN1C(=O)[C@H]2[C@@H](C3CC3)N3C(=O)CN(Cc4ccc(-c5ccccc5)cc4)C(=O)[C@@]3(Cc3ccccc3)[C@H]2C1=O`, the activation was 15.8%.

For the compound `Cc1cccc(NC(=O)c2cccc(C(=O)Nc3cccc(C)c3C)n2)c1C`, the activation was -5.05%.

For the compound `Cc1nn(C)cc1CNC(=O)Nc1ccc(Cl)cc1`, the activation is 31.2% (active).

Turning to `N#Cc1ccc(C2N=C(c3ccccc3)NO2)cc1` (stereo unspecified), the activation is -2.62%.

As for `COc1ccccc1NS(=O)(=O)c1ccc(C(=O)N2CCN(c3ccccc3O)CC2)cc1`, the activation is 21.8% (active).

For the compound `CCOc1ccc2c(c1)cc(CN(C(=O)CC)C1CCCCC1)c1nnnn12`, the activation is 0.4%.

As for `CCCc1cc(=O)oc2c(C)c(OCC(=O)Nc3ccccn3)ccc12`, the activation is -8.09%.

Regarding `COc1ccc2sc(-c3ccc(S(C)(=O)=O)cc3)c(C#Cc3cncn3C)c2c1`, the activation is -7.99%.

`COc1ccc(NC(=S)N2N=CCC2c2ccccc2)cc1` (stereo unspecified): the activation was 11.4%.

In the case of `COC(=O)[C@@H]1C[C@@]2(O)[C@H](O)[C@H](O)[C@H](O)C[C@H]2N1Cc1ccc(C(C)(C)C)cc1`, the activation is 1.49%.

For `NC(=O)C1CC=CCC1C(=O)OCC(Cl)=C(Cl)Cl` (stereo unspecified), the activation was -0.01%.

Consider `COc1ccc(OC)c(/C=N/NC(=O)c2ccc[n+](CC(=O)c3ccccc3)c2)c1`, for which the activation was -2.7%.

Regarding `COc1ccc(C)cc1NC(=O)NCc1ccccn1`, the activation was -10.4%.

For `COc1ccccc1N1CCN(C(=O)c2ccc(NC3=NC4CS(=O)(=O)CC4S3)cc2)CC1` (stereo unspecified), the activation was -12%.

For the compound `Cc1cc(-c2nc(C)c(-c3nnc(SCC(=O)Nc4ccccc4)n3C)s2)no1`, the activation is -5.75%.

Consider `CCCN1CCN(C(=O)CCCNC(=O)c2ccc(Cl)cc2)CC1`, for which the activation was -2.14%.

On to `COc1ccc(-c2sc3ccc(OC)cc3c2C#Cc2ccccn2)cc1`, for which the activation is 21.3% (active).

As to `O=[N+]([O-])c1ccc(C=Nc2ccc(Cl)cc2Cl)s1`, the activation was 6.25%.

For `CN1CCN(CCNC(=O)Nc2ccccc2[N+](=O)[O-])CC1`, the activation is 4.28%.

As to `CCOc1ccccc1CN1CCN(C2CCC2)CC1CCO` (stereo unspecified), the activation was 8.07%.

Regarding `COc1ccc(C2CC(c3cccs3)=NN2c2ccc(F)cc2)cc1OC` (stereo unspecified), the activation was -19.4%.

Regarding `CN(CC1CCCO1)S(=O)(=O)c1ccc(C(=O)Nc2ccc(F)cc2)cc1` (stereo unspecified), the activation is -2.76%.

For `COc1ccc(C)cc1Nc1nc(C)nc2c1oc1ccccc12`, the activation was 4.37%.

For the compound `COC(=O)[C@]1(S(=O)(=O)c2ccccc2)C[C@@H]2ON=C(c3ccc(OC)cc3)[C@@H]2C1`, the activation was -6.69%.
